Key:
Hs-578T = experiment: Growth inhibition of human HS578T cells; format: functional
SK-MEL-5 = experiment: Growth inhibition of human SK-MEL-5 cells; format: functional
In short: (§1)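 Tested at the NCI in its human disease-oriented in vitro screen of 60 tumour cell lines, following the Monks et al. methods. Activity is expressed as GI50, given as log molar values.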

HCT-15 = experiment: Growth inhibition of human HCT15 cells; format: functional
PC-3 = experiment: Growth inhibition of human PC3 cells; format: functional
SF-539 = experiment: Growth inhibition of human SF539 cells; format: functional; in short: as §1
[1] = Growth inhibition of human […] cells; format: functional
[2] = Growth inhibition of human OVACR8 cells; format: functional
MDA-MB-231 = experiment: Growth inhibition of human MDA-MB-231 cells; format: functional
[3] = Growth inhibition of human HL60(TB) cells; format: functional, HL-60(TB); conditions: HL-60
SF-268 = experiment: Growth inhibition of human SF268 cells; format: functional; in short: as §1
HOP-62 = experiment: Growth inhibition of human HOP62 cells; format: functional
NCI-H23 = experiment: Growth inhibition of human NCI-H23 cells; format: functional
SNB-75 = experiment: Growth inhibition of human SNB75 cells; format: functional; in short: as §1
786-0 = experiment: Growth inhibition of human 786-0 cells; format: functional
[4] = Growth inhibition of human OVACR4 cells; format: functional
A498 = experiment: Growth inhibition of human A498 cells; format: functional
SK-MEL-2 = experiment: Growth inhibition of human SK-MEL-2 cells; format: functional; in short: as §1
[5] = Growth inhibition of human OVACR5 cells; format: functional
KM12 = experiment: Growth inhibition of human KM12 cells; format: functional
HOP-92 = experiment: Growth inhibition of human HOP92 cells; format: functional
[6] = Growth inhibition of human RPMI8266 cells; format: functional
DU-145 = experiment: Growth inhibition of human DU145 cells; format: functional
UACC-257 = experiment: Growth inhibition of human UACC257 cells; format: functional; in short: as §1
RXF 393 = experiment: Growth inhibition of human […] cells; format: functional
[7] = Growth inhibition of human MCF7/ADR-RES cells; format: functional; conditions: NCI/ADR-RES
A549 = experiment: Growth inhibition of human A549 cells; format: functional
LOX IMVI = experiment: Growth inhibition of human LOX IMVI cells; format: functional
SF-295 = experiment: Growth inhibition of human SF295 cells; format: functional; in short: as §1
SN12C = experiment: Growth inhibition of human SN12C cells; format: functional; in short: as §1
SNB-19 = experiment: Growth inhibition of human SNB19 cells; format: functional; in short: as §1
M14 = experiment: Growth inhibition of human M14 cells; format: functional
COLO 205 = experiment: Growth inhibition of human COLO205 cells; format: functional
MCF7 = experiment: Growth inhibition of human MCF7 cells; format: functional
HCC 2998 = experiment: Growth inhibition of human HCC2998 cells; format: functional
NCI-H460 = experiment: Growth inhibition of human NCI-H460 cells; format: functional
IGROV-1 = experiment: Growth inhibition of human IGROV1 cells; format: functional
CCRF-CEM = experiment: Growth inhibition of human CCRF-CEM cells; format: functional
HCT-116 = experiment: Growth inhibition of human HCT116 cells; format: functional
ACHN = experiment: Growth inhibition of human ACHN cells; format: functional
NCI-H226 = experiment: Growth inhibition of human NCI-H226 cells; format: functional
NCI-H322M = experiment: Growth inhibition of human NCI-H322M cells; format: functional
MDA-MB-435 = experiment: Growth inhibition of human MDA-MB-435 cells; format: functional
SW-620 = experiment: Growth inhibition of human SW620 cells; format: functional; in short: as §1
T47D = experiment: Growth inhibition of human T47D cells; format: functional; in short: as §1
HT-29 = experiment: Growth inhibition of human HT29 cells; format: functional
TK-10 = experiment: Growth inhibition of human TK10 cells; format: functional; in short: as §1
K562 = experiment: Growth inhibition of human K562 cells; format: functional
MOLT-4 = experiment: Growth inhibition of human MOLT4 cells; format: functional
NCI-H522 = experiment: Growth inhibition of human NCI-H522 cells; format: functional
MDA-N = experiment: Growth inhibition of human MDA-N cells; format: functional
U-251 = experiment: Growth inhibition of human U251 cells; format: functional; in short: as §1
BT-549 = experiment: Growth inhibition of human BT549 cells; format: functional
SK-OV-3 = experiment: Growth inhibition of human SK-OV-3 cells; format: functional; in short: as §1
Malme-3M = experiment: Growth inhibition of human MALME-3M cells; format: functional
SR = experiment: Growth inhibition of human SR cells; format: functional; in short: as §1
UO-31 = experiment: Growth inhibition of human UO31 cells; format: functional; in short: as §1

Compound `C=C(C)C(O)CCC1(C)C=Cc2c(c(C)cc3c2[nH]c2ccccc23)O1` (stereo not drawn) has a GI50 (Hs-578T) of 3.16 µM, a GI50 (SK-MEL-5) of 10 µM and a GI50 (HCT-15) of 1.95 µM. It also gave a GI50 (PC-3) of 6.61 µM, a GI50 (SF-539) of 3.63 µM and a GI50 [1] of 10.2 µM. It also gave a GI50 [2] of 10.7 µM, a GI50 (MDA-MB-231) of 3.47 µM and a GI50 [3] of 4.27 µM. For the same compound, the GI50 (SF-268) was 5.62 µM, the GI50 (HOP-62) was 2.45 µM and the GI50 (NCI-H23) was 10.7 µM. It also gave a GI50 (SNB-75) of 3.31 µM, a GI50 (786-0) of 3.89 µM and a GI50 [4] of 16.6 µM. It also gave a GI50 (A498) of 13.5 µM, a GI50 (SK-MEL-2) of 2.09 µM and a GI50 [5] of 2.09 µM. It also gave a GI50 (KM12) of 2 µM, a CC50 (KM12; read-out: pLC50 (the source's name) (converted)) of 9.33 µM and a GI50 (HOP-92) of 10.2 µM. For the same compound, the GI50 [6] was 2.95 µM, the GI50 (DU-145) was 12.6 µM and the GI50 (UACC-257) was 8.13 µM. It also gave a GI50 (RXF 393) of 2.75 µM, a GI50 [7] of 8.91 µM and a GI50 (A549) of 5.01 µM. It also gave a GI50 (LOX IMVI) of 3.09 µM, a GI50 (SF-295) of 4.37 µM and a GI50 (SN12C) of 9.55 µM. The GI50 (SNB-19) was 11.5 µM, the GI50 (M14) was 6.61 µM and the GI50 (COLO 205) was 2.45 µM. For the same compound, the GI50 (MCF7) was 12.3 µM, the GI50 (HCC 2998) was 2.19 µM and the GI50 (NCI-H460) was 2.34 µM. It also gave a GI50 (IGROV-1) of 8.32 µM, a GI50 (CCRF-CEM) of 4.17 µM and a GI50 (HCT-116) of 9.77 µM. For the same compound, the GI50 (ACHN) was 4.47 µM, the GI50 (NCI-H226) was 6.31 µM and the GI50 (NCI-H322M) was 7.94 µM. The GI50 (MDA-MB-435) was 8.32 µM, the GI50 (SW-620) was 5.13 µM and the GI50 (T47D) was 7.76 µM. It also gave a GI50 (HT-29) of 1.7 µM, an LC50 (HT-29) of 6.17 µM and a GI50 (TK-10) of 14.1 µM. The GI50 (K562) was 2.75 µM, the GI50 (MOLT-4) was 3.47 µM and the GI50 (NCI-H522) was 3.31 µM. For the same compound, the GI50 (MDA-N) was 3.55 µM, the GI50 (U-251) was 5.37 µM and the GI50 (BT-549) was 12.9 µM. The GI50 (SK-OV-3) was 11 µM, the GI50 (Malme-3M) was 11.2 µM and the GI50 (SR) was 4.47 µM. The GI50 (UO-31) was 12 µM.

Reference: ChEMBL document CHEMBL1142636 (2000)
